Laboratory results reported in ChEMBL document CHEMBL3400042, “Mitotic arrest of breast cancer MDA-MB-231 cells by a halogenated thieno[3,2-d]pyrimidine” (Bioorg Med Chem Lett, 2015).
Calls of active or inactive are those of the source. The calls are words filed in the database; no cut-off is given here.

What was measured:
MDA-MB-231 [1] = assay: Cytotoxicity against human MDA-MB-231 cells after 48 hrs by MTT assay; type: functional, cell-based; conditions: MDA-MB-231, 48 h
Method in brief: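 MDA-MB-231 cells exposed to a range of compound concentrations for 48 h, then viability read by MTT. IC50 (50% cell death) obtained by non-linear regression to a sigmoidal dose-response function; mean ± SD of three independent experiments.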

MDA-MB-231 [2] = assay: Induction of cell cycle arrest in human MDA-MB-231 cells assessed as accumulation at G2/M phase at 15 uM after 48 hrs by propidium iodide staining based flow cytometry; type: functional
Method in brief: (§1)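 After 48 h of compound exposure, MDA-MB-231 cells were fixed, stained with propidium iodide and analysed by flow cytometry, with at least 3000 cells per population. Phase fractions (<G1, G1, S, G2/M, >G2) were compared with DMSO vehicle controls. Values are mean ± SD of 4 independent cell samples.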

MDA-MB-231 [3] = assay: Induction of cell cycle arrest in human MDA-MB-231 cells assessed as reduction in accumulation at G1 phase at 15 uM after 48 hrs by propidium iodide staining based flow cytometry; type: functional; method in brief: as §1
MDA-MB-231 [4] = assay: Induction of cell cycle arrest in human MDA-MB-231 cells assessed as reduction in accumulation at S phase at 15 uM after 48 hrs by propidium iodide staining based flow cytometry; type: functional; method in brief: as §1
MDA-MB-231 [5] = assay: Induction of cell cycle arrest in human MDA-MB-231 cells assessed as < G1 DNA content at 15 uM after 48 hrs by propidium iodide staining based flow cytometry; type: functional; method in brief: as §1
MDA-MB-231 [6] = assay: Induction of cell cycle arrest in human MDA-MB-231 cells assessed as >G2 DNA content at 15 uM after 48 hrs by propidium iodide staining based flow cytometry; type: functional; method in brief: as §1
MDA-MB-231 [7] = assay: Induction of cell cycle arrest in human MDA-MB-231 cells assessed as accumulation at G1 phase at 8 uM after 48 hrs by propidium iodide staining based flow cytometry; type: functional; method in brief: as §1
MDA-MB-231 [8] = assay: Induction of cell cycle arrest in human MDA-MB-231 cells assessed as accumulation at S phase at 8 uM after 48 hrs by propidium iodide staining based flow cytometry; type: functional; method in brief: as §1
MDA-MB-231 [9] = assay: Induction of cell cycle arrest in human MDA-MB-231 cells assessed as accumulation at G2/M phase at 8 uM after 48 hrs by propidium iodide staining based flow cytometry; type: functional; method in brief: as §1
MDA-MB-231 [10] = assay: Induction of cell cycle arrest in human MDA-MB-231 cells assessed as < G1 DNA content at 8 uM after 48 hrs by propidium iodide staining based flow cytometry; type: functional; method in brief: as §1
MDA-MB-231 [11] = assay: Induction of cell cycle arrest in human MDA-MB-231 cells assessed as >G2 DNA content at 8 uM after 48 hrs by propidium iodide staining based flow cytometry; type: functional; method in brief: as §1

| Structure (SMILES) | IC50 (MDA-MB-231 [1]) | Activity (MDA-MB-231 [2]) | Activity (MDA-MB-231 [3]) | Activity (MDA-MB-231 [4]) | Activity (MDA-MB-231 [5]) | Activity (MDA-MB-231 [6]) | Activity (MDA-MB-231 [7]) | Activity (MDA-MB-231 [8]) | Activity (MDA-MB-231 [9]) | Activity (MDA-MB-231 [10]) | Activity (MDA-MB-231 [11]) |
| --- | --- | --- | --- | --- | --- | --- | --- | --- | --- | --- | --- |
| Clc1nc(Cl)c2sccc2n1 | 9 µM | >70% | Active | Active | inactive | inactive | – | – | – | – | – |
| Clc1nc(Cl)c2scc(Br)c2n1 | 5.9 µM | – | – | – | – | – | inactive | inactive | inactive | inactive | inactive |
